Screening results from PubChem.
Shown are actives, neighbours in structure and some others; about 3.3% of the full set was active somewhere.
5-HT1A blocker: antagonists of human 5-HT1a serotonin receptor | 62,000 compounds, 0.68% hits | P08908 | inhibition, % at 10 µM | AID 612 | CHO 5-HT1a Ga15 NFAT-bla reporter, antagonist mode;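 active = inhibition above the mean of all tested compounds plus 3 SD, cut at about 43% in these data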;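 note: receptor stimulated by 5-CT agonist at 100 nM near EC80; beta-lactamase reporter measured by ratiometric fluorescence of a cleavable substrate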
HTR1E antagonist: blocks the human 5-HT1E serotonin receptor; 65,000 compounds, 0.99% hits; CHO 5-HT1E Ga15 NFAT-bla reporter, FRET, antagonist; inhibition, % at 6 µM;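 active = inhibition above a set limit, the mean inhibition across every tested compound plus 3 SD, cut at about 29% in these data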;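 note: signal is the 460 over 535 nm emission ratio of beta-lactamase substrate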
HTR1E agonist: activates the human 5-HT1E serotonin receptor; P28566; activation, % at 6 µM; 65,000 compounds, 0.69% hits; AID 574; CHO 5-HT1E Ga15 NFAT-bla reporter, FRET; 0% DMSO wells, 100% control agonist wells;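 active = activation above a set limit, the screen-wide mean activation plus 3 SD, cut at about 8.5% in these data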
HEK293 NFkB inh: lowers PMA/ionomycin-induced NF-kB signal in HEK293 cells. HEK-293 NF-kB luciferase reporter, luminescence. inhibition, % at 3 µM. 62,000 compounds, 0.21% hits;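 active = inhibition above the mean of all tested compounds plus 3 SD, cut at about 40% in these data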
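System: NF-kB luciferase reporter HEK-293 cells | Replication: Single test | Control set: DMSO vs reference inhibitor | Evaluation: % inhibition | Schedule: 1 h pretreatment, 16 h stimulation, 37 °C | Probe or stimulus: PMA with ionomycin | Compound dosing: One dose, 3 µM | Detection: Luciferase luminescence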
Jurkat tox 60K: cytotoxic compounds reducing Jurkat cell viability | Jurkat E6.1 viability, ATP luminescence, 48 h | inhibition, % at 4 µM | 56,000 compounds, 1.2% hits | AID 463;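 active = inhibition above the mean inhibition of all tested compounds plus 3 SD, cut at about 28% in these data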
5HT1a ag: agonists of human 5-HT1a serotonin receptor; P08908; CHO 5-HT1a Ga15 NFAT-bla reporter, FRET ratio; 0% basal, 100% maximal reference agonist; activation, % at 10 µM; 65,000 compounds, 0.56% hits;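 active = activation above the screen-wide mean activation plus 3 SD, cut at about 19% in these data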
Large screens that a line does not name were inactive.

Cc1ccc(-n2c(O)c(C=Nc3ccccc3N)c(=O)[nH]c2=O)cc1C	Jurkat tox 60K 86
Cn1c(O)c(C=NCCOc2ccc(Cl)cc2)c(=O)n(C)c1=O	HTR1E antagonist 30
CNCCc1c[nH]c2ccccc12	HTR1E agonist 104, 5HT1a ag 28 (no result: 5-HT1A blocker, HEK293 NFkB inh, Jurkat tox 60K)
[N-]=[N+]=CC(=O)OC[C@H](N)C(=O)O	none (no result: 5-HT1A blocker, HEK293 NFkB inh, Jurkat tox 60K)
COc1ccc(C(=O)C(C)(C)NO)cc1	HTR1E agonist 8.8
Cc1ccc(CN2C(=O)NC(=O)C3(Cc4c(nc5ccccn5c4=O)N4CCCCCC43)C2=O)cc1 (stereo not given)	none
c1ccc2c(CCNCc3ccc4c(c3)OCO4)c[nH]c2c1	none
Cn1ncnc2c(=O)n(C)c(=O)nc1-2	5-HT1A blocker 85, HTR1E antagonist 101, HEK293 NFkB inh 99, Jurkat tox 60K 88
